Reference: ChEMBL document CHEMBL4699588, “Structure-Activity Relationships of Noncovalent Immunoproteasome β5i-Selective Dipeptides” (J Med Chem, 2020)
Active and inactive are the calls of the source. The rule behind the calls is not given here.

Legend:
Homo sapiens [1] = species: Homo sapiens; test: Selectivity index, ratio of IC50 for inhibition of human constitutive 20S proteasome beta 5 chymotrypsin-like activity to IC50 for inhibition of human 20S immunoproteasome beta 5 chymotrypsin-like activity
[2] = target: T1, Proteasome Macropain subunit MB1 (Homo sapiens, UniProt P28074); test: Inhibition of human constitutive 20S proteasome beta 5 chymotrypsin-like activity
T1 sequence (P28074 whole entry): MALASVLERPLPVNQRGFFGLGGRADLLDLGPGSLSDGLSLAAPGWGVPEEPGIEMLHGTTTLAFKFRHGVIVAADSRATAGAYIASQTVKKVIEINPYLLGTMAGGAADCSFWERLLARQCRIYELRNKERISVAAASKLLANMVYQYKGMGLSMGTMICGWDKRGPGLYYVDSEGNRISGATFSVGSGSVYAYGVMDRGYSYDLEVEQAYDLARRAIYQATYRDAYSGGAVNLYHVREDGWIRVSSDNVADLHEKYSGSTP
In short: (§1)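 Purified human proteasomes were used in a 96-well format assay: immunoproteasome i-20S from PBMC and constitutive c-20S from red blood cells. The readout was fluorogenic AMC peptide substrate cleavage on a plate reader, and IC50 values were determined from it.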

[3] = target: T2, Proteasome subunit beta type-9 (Homo sapiens) (UniProt P28065); test: Inhibition of human 20S immunoproteasome beta 1 at 33.3 uM relative to control
T2 sequence (whole entry): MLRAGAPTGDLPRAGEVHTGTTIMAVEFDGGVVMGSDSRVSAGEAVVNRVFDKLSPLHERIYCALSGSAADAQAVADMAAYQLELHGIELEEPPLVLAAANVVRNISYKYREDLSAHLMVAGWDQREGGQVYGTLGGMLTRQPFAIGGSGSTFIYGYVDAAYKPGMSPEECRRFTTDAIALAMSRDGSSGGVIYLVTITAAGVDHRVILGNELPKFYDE

[4] = target: T3, Proteasome subunit beta type-10 (Homo sapiens) (UniProt P40306); test: Inhibition of human 20S immunoproteasome beta 2 at 33.3 uM relative to control
T3 sequence (whole entry): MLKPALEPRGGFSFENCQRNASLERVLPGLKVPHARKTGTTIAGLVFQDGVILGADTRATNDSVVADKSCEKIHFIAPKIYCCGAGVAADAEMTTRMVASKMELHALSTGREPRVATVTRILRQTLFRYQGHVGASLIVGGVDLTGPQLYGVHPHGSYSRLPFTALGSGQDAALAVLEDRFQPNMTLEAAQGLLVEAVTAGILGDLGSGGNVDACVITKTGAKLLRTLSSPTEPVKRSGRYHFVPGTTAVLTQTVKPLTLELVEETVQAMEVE

[5] = Inhibition of anti-CD3 antibody-stimulated T cell proliferation in human PBMCs; assay type: functional, tissue-based; conditions: PBMC
Trypsin (Homo sapiens) = Trypsin (Homo sapiens) (UniProt P07477+P07478+P35030); test: Inhibition of trypsin (unknown origin) at 11.1 to 100 uM; conditions: dose 11.1-100 µM
[6] = target: Procathepsin L (Homo sapiens) (UniProt P07711); test: Inhibition of cathepsin L (unknown origin) at 11.1 to 100 uM; conditions: dose 11.1-100 µM
Chain of Procathepsin L (Homo sapiens) (P07711 114-333 limits assumed): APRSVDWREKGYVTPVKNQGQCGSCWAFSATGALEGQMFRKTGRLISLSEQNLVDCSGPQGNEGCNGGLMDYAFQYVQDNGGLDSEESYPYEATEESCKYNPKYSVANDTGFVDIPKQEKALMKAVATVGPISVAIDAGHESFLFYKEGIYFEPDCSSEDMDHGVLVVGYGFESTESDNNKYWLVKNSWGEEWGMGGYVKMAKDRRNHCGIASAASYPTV

Homo sapiens [7] = species: Homo sapiens; test: Inhibition of alpha-chymotrypsin (unknown origin) at 11.1 to 100 uM; conditions: dose 11.1-100 µM
[8] = target: proteasome subunit beta type-6, β1c, PSMB6 (Homo sapiens) (UniProt P28072); test: Inhibition of human 20S constitutive proteasome beta 1 at 33.3 uM relative to control
Chain of proteasome subunit beta type-6, β1c, PSMB6 (Homo sapiens) (P28072 whole entry, looked up): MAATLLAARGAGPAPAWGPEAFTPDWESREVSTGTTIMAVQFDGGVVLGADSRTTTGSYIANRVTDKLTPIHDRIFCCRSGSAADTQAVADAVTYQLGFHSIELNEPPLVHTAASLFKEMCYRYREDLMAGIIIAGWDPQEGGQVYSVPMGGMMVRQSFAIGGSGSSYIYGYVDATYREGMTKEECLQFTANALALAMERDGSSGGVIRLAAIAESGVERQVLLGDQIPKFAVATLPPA

[9] = target: proteasome subunit beta type-7, β2c, PSMB7 (Homo sapiens) (UniProt Q99436); test: Inhibition of human 20S constitutive proteasome beta 2 at 33.3 uM relative to control
Chain of proteasome subunit beta type-7, β2c, PSMB7 (Homo sapiens) (Q99436 whole entry, looked up): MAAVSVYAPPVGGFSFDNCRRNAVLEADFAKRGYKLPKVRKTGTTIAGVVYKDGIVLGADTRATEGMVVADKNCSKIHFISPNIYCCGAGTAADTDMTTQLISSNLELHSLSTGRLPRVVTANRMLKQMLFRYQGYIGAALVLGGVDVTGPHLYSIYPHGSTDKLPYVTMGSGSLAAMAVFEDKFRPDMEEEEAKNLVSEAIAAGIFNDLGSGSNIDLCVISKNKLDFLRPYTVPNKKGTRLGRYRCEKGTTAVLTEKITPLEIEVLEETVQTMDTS

[10] = target: T4, Proteasome subunit beta type-8 (Homo sapiens, UniProt P28062); test: Inhibition of human 20S immunoproteasome beta 5 chymotrypsin-like activity; in short: as §1
T4 sequence (P28062 whole entry): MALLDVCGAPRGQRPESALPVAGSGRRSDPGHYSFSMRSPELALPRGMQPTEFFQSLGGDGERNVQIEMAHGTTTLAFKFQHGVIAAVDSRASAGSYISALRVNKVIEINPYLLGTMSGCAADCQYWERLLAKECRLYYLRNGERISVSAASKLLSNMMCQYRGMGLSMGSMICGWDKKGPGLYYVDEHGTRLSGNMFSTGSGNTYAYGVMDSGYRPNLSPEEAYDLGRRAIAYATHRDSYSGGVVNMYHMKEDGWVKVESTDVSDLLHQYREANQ

[11] = target: T4, Proteasome subunit beta type-8; test: Inhibition of human 20S immunoproteasome beta 5 chymotrypsin-like activity in human KARPAS-1106P cells incubated for 2 hrs by proteasome-Glo assay; assay type: cell-based

Structure (SMILES): COC[C@H](NC(=O)[C@H](CC(=O)NC(C)(C)C)NC(=O)CCc1ccccc1)C(=O)NCc1cccc2ccccc12
- Ratio IC50 (Homo sapiens [1]): 71

Structure (SMILES): COC[C@H](NC(=O)[C@H](CC(=O)N(C)C)NC(=O)CCc1ccccc1)C(=O)NCc1cccc2ccccc12
- IC50 [2]: > 100000 nM
- Ratio IC50 (Homo sapiens [1]): > 9

Structure (SMILES): COC[C@H](NC(=O)[C@H](CC(=O)NC(C)(C)C)NS(=O)(=O)c1ccc(C)cc1)C(=O)NCc1ccc(F)c2ccccc12
- inhibition [3]: < 50%
- inhibition [4]: < 50%
- EC50 [5]: 73 nM
- inhibition (Trypsin (Homo sapiens)): inactive
- inhibition [6]: inactive
- inhibition (Homo sapiens [7]): inactive
- inhibition [8]: < 50%
- inhibition [9]: < 50%

Structure (SMILES): C[C@H](NC(=O)[C@H](CC(=O)NOC(C)(C)C)NC(=O)CCc1ccccc1)C(=O)NCc1ccnc2ccccc12
- IC50 [10]: 2620 nM
- IC50 [2]: 59000 nM
- Ratio IC50 (Homo sapiens [1]): 23

Structure (SMILES): COC[C@H](NC(=O)[C@H](CC(=O)NOC(C)(C)C)NC(=O)CCc1ccccc1)C(=O)NCc1cccc2c1NCCC2
- IC50 [10]: 501 nM
- IC50 [2]: 27200 nM
- Ratio IC50 (Homo sapiens [1]): 54

Structure (SMILES): C[C@H](NC(=O)[C@H](CC(=O)NOC(C)(C)C)NC(=O)CCc1ccccc1)C(=O)NCc1cccc2[nH]ccc12
- IC50 [10]: 28.4 nM
- IC50 [2]: 170 nM
- Ratio IC50 (Homo sapiens [1]): 6

Structure (SMILES): CCN(CC)C(=O)C[C@H](NC(=O)CCc1ccccc1)C(=O)N[C@@H](COC)C(=O)NCc1cccc2ccccc12
- Ratio IC50 (Homo sapiens [1]): 8

Structure (SMILES): COC[C@H](NC(=O)[C@H](CC(=O)N1CCCCC1)NC(=O)CCc1ccccc1)C(=O)NCc1cccc2ccccc12
- Ratio IC50 (Homo sapiens [1]): 58

Structure (SMILES): Cc1ccc(S(=O)(=O)N[C@@H](CCC(=O)NC(C)(C)C)C(=O)N[C@@H](C)C(=O)NCc2ccc(F)c3ccccc23)cc1
- inhibition [3]: < 50%
- inhibition [4]: < 50%
- EC50 [5]: 39 nM
- inhibition (Trypsin (Homo sapiens)): inactive
- inhibition [6]: inactive
- inhibition (Homo sapiens [7]): inactive
- inhibition [8]: < 50%
- inhibition [9]: < 50%

Structure (SMILES): COC[C@H](NC(=O)[C@H](CC(=O)NOC(C)(C)C)NC(=O)CCc1ccccc1)C(=O)NCc1cccc2cccnc12
- IC50 [10]: 83.7 nM
- IC50 [2]: 1040 nM
- Ratio IC50 (Homo sapiens [1]): 12

Structure (SMILES): COC[C@H](NC(=O)[C@H](CC(=O)N1CCC1)NC(=O)CCc1ccccc1)C(=O)NCc1cccc2ccccc12
- IC50 [2]: > 100000 nM
- Ratio IC50 (Homo sapiens [1]): > 7

Structure (SMILES): C[C@H](NC(=O)[C@H](CC(=O)NC(C)(C)C)NC(=O)C(=O)c1c[nH]c2ccccc12)C(=O)NCc1cccc2ccccc12
- inhibition [3]: < 50%
- inhibition [4]: < 50%
- EC50 [5]: 21 nM
- inhibition (Trypsin (Homo sapiens)): inactive
- inhibition [6]: Active
- inhibition (Homo sapiens [7]): Active
- inhibition [8]: < 50%
- inhibition [9]: < 50%

Structure (SMILES): COC[C@H](NC(=O)[C@H](CCC(=O)NC(C)(C)C)NS(=O)(=O)c1ccc(C)cc1)C(=O)NCc1ccc(F)c2ccccc12
- inhibition [3]: < 50%
- inhibition [4]: < 50%
- EC50 [5]: 18 nM
- inhibition (Trypsin (Homo sapiens)): inactive
- inhibition [6]: inactive
- inhibition (Homo sapiens [7]): inactive
- inhibition [8]: < 50%
- inhibition [9]: < 50%

Structure (SMILES): COC[C@H](NC(=O)CCc1ccccc1)C(=O)N[C@@H](C)C(=O)NCc1cccc2ccccc12
- IC50 [10]: 21700 nM
- IC50 [2]: > 100000 nM
- Ratio IC50 (Homo sapiens [1]): > 5

Structure (SMILES): COC[C@H](NC(=O)[C@H](CC(=O)NC(C)(C)C)NC(=O)c1cc(C)on1)C(=O)NCc1cccc2ccccc12
- Ratio IC50 (Homo sapiens [1]): 274

Structure (SMILES): C[C@H](NC(=O)[C@H](CC(=O)NOC(C)(C)C)NC(=O)CCc1ccccc1)C(=O)NCc1cccc2ncccc12
- IC50 [10]: 1160 nM
- IC50 [2]: 12700 nM
- Ratio IC50 (Homo sapiens [1]): 11

Structure (SMILES): COC[C@H](NC(=O)[C@H](CC(=O)N1CCCC1)NC(=O)CCc1ccccc1)C(=O)NCc1cccc2ccccc12
- Ratio IC50 (Homo sapiens [1]): 28

Structure (SMILES): COC[C@H](NC(=O)[C@H](CC(=O)NOC(C)(C)C)NC(=O)CCc1ccccc1)C(=O)NCc1cccc(OC)c1OC
- IC50 [10]: 479 nM
- IC50 [2]: 980 nM
- Ratio IC50 (Homo sapiens [1]): 2

Structure (SMILES): COC[C@H](NC(=O)[C@H](CC(=O)NOC(C)(C)C)NC(=O)CCc1ccccc1)C(=O)NCc1cccc(OC)c1
- IC50 [10]: 14.4 nM
- IC50 [2]: 101 nM
- Ratio IC50 (Homo sapiens [1]): 7

Structure (SMILES): C[C@H](NC(=O)[C@H](CCC(=O)NC(C)(C)C)NC(=O)CCc1ccccc1)C(=O)NCc1ccc(F)c2ccccc12
- IC50 [10]: 1.6 nM
- inhibition [3]: < 50%
- inhibition [4]: < 50%
- IC50 [11]: 39 nM
- EC50 [5]: 44 nM
- inhibition (Trypsin (Homo sapiens)): inactive
- inhibition [6]: inactive
- inhibition (Homo sapiens [7]): inactive
- inhibition [8]: < 50%
- inhibition [9]: < 50%

Structure (SMILES): Cc1cc(C(=O)N[C@@H](CCC(=O)NC(C)(C)C)C(=O)N[C@@H](C)C(=O)NCc2ccc(F)c3ccccc23)no1
- inhibition [3]: < 50%
- inhibition [4]: < 50%
- EC50 [5]: 73 nM
- inhibition (Trypsin (Homo sapiens)): inactive
- inhibition [6]: inactive
- inhibition (Homo sapiens [7]): inactive
- inhibition [8]: < 50%
- inhibition [9]: < 50%

Structure (SMILES): NC(=O)C[C@H](NC(=O)CCc1ccccc1)C(=O)N[C@@H](Cc1ccc(F)cc1)C(=O)NCc1cccc2ccccc12
- IC50 [2]: > 100000 nM
- Ratio IC50 (Homo sapiens [1]): > 2.8
